Screening results as filed in PubChem.
Compounds with a hit are over-represented: about 2% of the library has one in this group of screens.
RBBP9 inh: inhibitors of human serine hydrolase RBBP9; O75884; recombinant RBBP9, FP-Rh probe fluorescence polarization; inhibition, % at 7.94 µM; actives 0.2% (n = 220,000);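 active = inhibition above the campaign mean of all tested compounds plus 3 SD, cut at about 14% in these data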;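 also: plate controls were DMSO wells with RBBP9 for no effect and wells lacking RBBP9 protein for full effect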
Target sequence (O75884 whole entry, looked up): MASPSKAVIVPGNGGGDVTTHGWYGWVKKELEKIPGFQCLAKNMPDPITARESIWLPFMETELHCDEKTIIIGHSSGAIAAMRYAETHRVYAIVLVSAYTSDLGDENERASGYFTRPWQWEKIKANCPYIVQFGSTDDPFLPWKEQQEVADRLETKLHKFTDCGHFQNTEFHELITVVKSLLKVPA
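Test system – recombinant human RBBP9 · Input – RBBP9 2.5 µM in dispensing solution, pre-mixing · Medium – Tris buffer pH 8.0, NaCl, Pluronic · Schedule – preincubation 30 min plus labeling 45 min at 25 °C · Measured by – fluorescence polarization · Measure – % inhibition · Controls – DMSO and no-protein wells · Replicates – one well per compound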
Lipid droplet: modulators of hepatic lipid droplet formation; actives 0.4% (n = 240,000); AML12 mouse hepatocytes, oleate lipid droplets, BODIPY imaging; inhibition, % at 6.5 µM;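 active = lipid droplet intensity inhibited by at least 50%, with more than 500 cells counted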
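Assay system: AML12 hepatocytes (mouse) / Also added: 100 µM oleic acid challenge / Times: overnight treatment with compound plus oleate / Detection: high-content imaging of BODIPY-stained droplets and DAPI nuclei / Evaluation: % inhibition of lipid droplet signal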
Tb hexokinase: blocks Trypanosoma brucei hexokinase 1 activity. recombinant TbHK1, G6PDH-coupled NADH A340. inhibition, % at 10 µM. actives 0.11% (n = 220,000);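 active = inhibition of 50% or more in the single-dose primary screen; inactive = inhibition below 50%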
zVAD death inh: blocks zVAD induced death of L929 cells | actives 0.38% (n = 220,000) | viability rescue, % at 10 µM | AID 1377 | L929 zVAD necroptosis rescue, ATP luminescence, 24 h; with zVAD 60 µM;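 active = activation, scaled between plate controls, above about 75%, limit read from the data; inactive = activation under that limit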;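 also: 0% = zVAD with DMSO and 100% = DMSO alone without zVAD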
PfM18AAP inh-1: PfM18AAP enzyme inhibition | recombinant PfM18AAP, H-Glu-NHMec fluorogenic cleavage | inhibition, % at 7.35 µM | actives 1.2% (n = 290,000);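 active = inhibition above the campaign mean inhibition over all tested compounds plus 3 SD, cut at about 28% in these data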;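 also: 0% = plate median of test compound wells and 100% = 2 mM ZnCl2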
TNF death inh: inhibitors of TNF-alpha induced necroptosis in Jurkat FADD-/- cells; Jurkat FADD-/- TNF necroptosis rescue, ATP luminescence, 24 h; 0 = TNF only, 100 = no-TNF cells; activation (protection from cell death), % at 10 µM; actives 0.068% (n = 220,000);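 active = activation, meaning protection from cell death, of at least 50% relative to plate controls; inactive = activation below 50%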;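 also: necroptosis triggered by 40 ng/mL TNF-alpha added together with compound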
PfM18AAP inh-2: PfM18AAP inhibition, confirmation. shares compounds with PfM18AAP inh-1. recombinant PfM18AAP, H-Glu-NHMec fluorogenic cleavage. inhibition, % at 7.35 µM. actives 28% (n = 2,400). AID 2170;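 active = mean inhibition over replicate wells above the hit cutoff set for the earlier primary screen, cut at about 29% in these data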;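 also: 0% = median of test compound wells and 100% = 2 mM ZnCl2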
CTSL1 counter: Cathepsin L (human) inhibition, confirmation; shares compounds with PfM18AAP inh-1; purified cathepsin L1, Z-Leu-Arg-MCA fluorescence; inhibition, % at 5.96 µM; 2,400 tested, under 10 active;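 active = average inhibition across replicates above the hit cutoff set in the earlier primary screen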;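 also: 0% = median of test compound wells and 100% = Z-Phe-Ala-diazomethylketone 1 µM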
Target sequence (P07711 whole entry, looked up): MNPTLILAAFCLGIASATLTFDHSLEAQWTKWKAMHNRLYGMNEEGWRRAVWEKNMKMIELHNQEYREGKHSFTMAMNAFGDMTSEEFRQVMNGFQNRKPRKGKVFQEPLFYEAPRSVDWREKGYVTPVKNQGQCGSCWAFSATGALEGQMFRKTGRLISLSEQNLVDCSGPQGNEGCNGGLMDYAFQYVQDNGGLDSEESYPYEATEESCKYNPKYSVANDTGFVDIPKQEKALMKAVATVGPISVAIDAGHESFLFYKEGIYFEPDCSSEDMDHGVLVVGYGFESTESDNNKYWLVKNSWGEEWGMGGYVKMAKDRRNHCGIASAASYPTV
Numbers without * were called inactive; / = no result shown.

SMILES | RBBP9 inh | Lipid droplet | Tb hexokinase | zVAD death inh | PfM18AAP inh-1 | TNF death inh | PfM18AAP inh-2 | CTSL1 counter
O=C(CSc1nc2ccccc2c(=O)[nH]1)c1ccc(O)cc1O | -6 | -7 | -35 | 1 | 1 | -2 | / | /
O=C(CSc1nc2ccccc2o1)N/N=C/c1ccc(O)c(O)c1 | -7 | 3 | -34 | 2 | 62* | -13 | 52* | -3
N#C/C(Cn1c[n+](NC(=O)Nc2ccccc2)cn1)=N/O | -10 | / | 1 | 0 | 47* | 1 | 10 | 2
COCCn1c(Cc2cccn2C)nnc1SCC(=O)NCc1ccc2c(c1)OCO2 | -6 | -2 | 2 | 2 | 35* | 1 | -40 | 2
O=C(NCC(=O)N1CCN(c2ccccc2O)CC1)c1ccco1 | / | -4 | / | / | 34* | / | -29 | -5
COC(=O)CCCC1=CC2=C(c3ccccc3)C(=O)C(C)(OC(=O)C3CCCC3)C(=O)C2=CN1C(CO)CO (stereo unspecified) | / | 14 | -10 | 0 | / | 1 | / | /
CSc1ccc(C(=O)C2CCCN(C(=O)Cn3cnnn3)C2)cc1 (stereo unspecified) | / | -1 | / | / | 1 | / | / | /
COc1ccc(CNC(=O)CN2C(=O)CSc3ccc(S(=O)(=O)N4CCOCC4)cc32)c(OC)c1 | / | -20 | / | / | 2 | / | / | /
O=c1cccccc1NCc1ccccc1 | 3 | 2 | -31 | 0 | 42* | -1 | -41 | 3
CSCC[C@H](NC(=O)Nc1ccc(S(N)(=O)=O)cc1)C(=O)O | -8 | -3 | -6 | 0 | 2 | 2 | / | /
S=C(Nc1ccc(Br)cc1Cl)Nn1cnnc1 | -3 | 4 | -6 | 0 | 77* | 1 | 80* | 2
CCC[n+]1c2ccccc2cc2ccccc21 | / | / | / | / | 47* | / | 17 | 3
O=S(=O)(c1ccc2c(c1)CCCN2)N1CCCC2CCCCC21 (stereo unspecified) | -8 | -17 | -6 | 0 | 0 | -2 | / | /
OCCN1CCN(C(=S)c2ccc(Cl)cc2)CC1 | 0 | 9 | 1 | 0 | 43* | 0 | 8 | 5
Cc1ccn(C(=O)c2ccc(NC(=O)CC(C)C)cc2)n1 | -4 | -1 | -1 | -1 | -4 | 2 | / | /
COc1ccc(C(=O)C2CCCN(Cc3ccc4nonc4c3)C2)c(OC)c1 (stereo unspecified) | -4 | -5 | -6 | 0 | 2 | 0 | / | /
S=C(Nc1ccccn1)c1ccccn1 | 1 | 7 | -5 | 10 | 36* | -13 | -23 | 2
O=C(NNc1c(Cl)cccc1Cl)c1c(F)cccc1Cl | -12 | -7 | -5 | 0 | -1 | 1 | / | /
Cc1nc(N/N=C/c2ccc(O)cc2O)cc(N2CCOCC2)n1 | / | 13 | / | / | 49* | / | 34* | 1
NNc1nc(-c2ccccc2)c2cc(Br)ccc2n1 | / | 0 | / | / | 35* | / | -6 | 5
O=C(NCC(=O)N1CC(O)CC1C(=O)N1CC(O)CC1C(=O)OCc1ccccc1)OCc1ccccc1 (stereo unspecified) | 2 | 19 | 1 | 0 | -1 | 1 | / | /
O=C(O)c1ccc(N2C(=O)CC(N3CCC(c4nc5ccccc5[nH]4)CC3)C2=O)cc1 (stereo unspecified) | 2 | 20 | 0 | 1 | -25 | 2 | / | /
COc1ccc(/C=N/Nc2nnc(C)n2N)cc1OC(C)=O | / | / | / | / | 34* | / | -39 | 1
Cc1[nH]n(-c2cccc3ccccc23)c(=O)c1/C=N/c1sc2c(c1C#N)CCC2 | -2 | -4 | 0 | 0 | 14 | 1 | / | /
COc1ccc(CCNC(=O)c2cccc3ccccc23)cc1OC | / | -6 | / | / | -10 | / | / | /
SMILES | RBBP9 inh | Lipid droplet | Tb hexokinase | zVAD death inh | PfM18AAP inh-1 | TNF death inh | PfM18AAP inh-2 | CTSL1 counter
CSc1ncc(C(=O)Nc2ccc(C(C)=O)cc2)c(-c2ccccc2)n1 | / | 11 | / | / | 15 | / | / | /
COc1cccc(C(=O)OCC(=O)c2c[nH]c3ccccc23)c1O | -3 | -6 | -9 | 2 | -10 | 0 | / | /
COc1ccc(Nc2cc(C(=O)NC3CCCC3)c3ccccc3n2)c(OC)c1 | / | 26 | / | / | 5 | / | / | /
O=C(COCC(=O)NCc1ccccc1)NCc1ccccc1 | -7 | -12 | 0 | 10 | -3 | 0 | / | /
CC(C)C(=O)Nc1ccc(NC(=O)c2cccnc2)cn1 | 1 | / | 8 | 0 | 0 | 0 | / | /
O=c1[nH][nH]c2cc(=O)n(-c3cccc(C(F)(F)F)c3)nc12 | -6 | 2 | 2 | 1 | -2 | -1 | / | /
CCN(CCN(C)C)C(=O)c1ccc2c(c1NCCO)C(=O)c1ccccc1C2=O | -8 | 22 | -1 | 1 | -1 | 2 | / | /
CCOc1ccccc1C(=O)N/N=C/c1coc2ccc(Cl)cc2c1=O | / | -11 | / | / | 33* | / | -22 | 2
COc1ccc(CCN2C(=O)c3cccc4cccc(c34)C2=O)cc1OC | -8 | / | -7 | 2 | -13 | 0 | / | /
COc1ccc(OC)c(CCNC(=O)Cn2sc3nc(C)cc(C)c3c2=O)c1 | 9 | / | -2 | 0 | 51* | -3 | 19 | 0
O=C1N(c2ccc(Cl)c(Cl)c2)CN(Cc2ccccc2)CN1n1cnnc1 | 1 | 5 | 18 | 1 | 70* | 0 | 55* | 1
CCCN1CCN(CCCNC(=O)Cn2nc(C)n3c(cc4cc(OC)ccc43)c2=O)CC1 | / | 5 | / | / | 0 | / | / | /
Cc1cc(C(=O)COC(=O)c2ccc(CO)cc2)c(C)n1CC1COc2ccccc2O1 (stereo unspecified) | -4 | -11 | -10 | 2 | -2 | 0 | / | /
Cc1cc(C)nc(SCC(=O)c2ccc(O)c(O)c2)n1 | / | -1 | / | / | 50* | / | 28 | 7
C=CCn1c(Cc2ccccc2)n[nH]c1=S | 3 | -16 | -3 | 0 | 34* | 0 | -5 | -1
Cc1cccc(C2NC(=O)c3c(sc(C)c3C)N2)c1O (stereo unspecified) | 6 | / | -4 | 0 | 52* | -2 | -30 | 2
Cc1ccc(OC(=O)COc2ccccc2C)c(-n2nc3ccccc3n2)c1 | -4 | -5 | -2 | 0 | 4 | -8 | / | /
O=C(O)c1ccc(NNC(=S)Nc2cc(C(F)(F)F)ccc2Cl)cc1 | / | 8 | / | / | 35* | / | -30 | -4
S=C(NCCCN1CCOCC1)NCCCN1CCOCC1 | -7 | 23 | 5 | 0 | 39* | 0 | 1 | 1
O=C(Nc1cccc(OCC(=O)N2CCOCC2)c1)c1ccc(C(F)(F)F)cc1 | / | -3 | / | / | 1 | / | / | /
COc1ccc(CCNCc2cc(C)n(-c3ccc(OC)cc3)c2C)cc1 | / | -32 | / | / | 42* | / | -10 | -3
CC1CCC/C(=N/Nc2nc3ccccc3s2)C1 (stereo unspecified) | 9 | 18 | -1 | 0 | 39* | 2 | -18 | -4
Cc1ccc(CNC(=O)COc2ccc(C)nc2[N+](=O)[O-])cc1 | -5 | 16 | -2 | 0 | 3 | 0 | / | /
COc1cc(/C=N/N2C(C)CCCC2C)cc(OC)c1O (stereo unspecified) | / | -3 | / | / | 39* | / | -31 | -8
COc1ccccc1-c1nnc(C2CCN(S(=O)(=O)c3ccccc3[N+](=O)[O-])CC2)o1 | / | 0 | / | / | 5 | / | / | /
Cc1ccc(CNC(=O)CNS(=O)(=O)c2ccc3c(c2)C(C)(C)C(=O)N3C)cc1 | / | 7 | / | / | -3 | / | / | /
